Measured values as given in PubChem BioAssay AID439 (The Scripps Research Institute Molecular Screening Center, 2006).
Activity calls are given as the source filed them.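 Rule for the calls: active = compounds with EC50 at or below 10 micromolar; inactive = EC50 above 10 micromolar.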

Target: Sphingosine 1-phosphate receptor 3 (Homo sapiens) (UniProt Q99500)
Test: S1P3 receptor activation, EC50 – cell-based, NFAT-BLA reporter, dose response (AID 439)
Conditions: S1P3 NFAT-beta-lactamase reporter cells, FRET ratio
Summary of the method: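 Assay system: CHO cells stably expressing human S1P3, G-alpha-16, NFAT-beta-lactamase reporter; timing: 4 h compound treatment, 37 °C; technique: beta-lactamase FRET, 460 nm versus 535 nm emission ratio; evaluation: EC50 from four-parameter fit, activity relative to 1 µM S1P; replicates: triplicate wells per compound concentration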

Sphingosine 1-phosphate receptor 3 (Homo sapiens), sequence (Q99500 whole entry, looked up): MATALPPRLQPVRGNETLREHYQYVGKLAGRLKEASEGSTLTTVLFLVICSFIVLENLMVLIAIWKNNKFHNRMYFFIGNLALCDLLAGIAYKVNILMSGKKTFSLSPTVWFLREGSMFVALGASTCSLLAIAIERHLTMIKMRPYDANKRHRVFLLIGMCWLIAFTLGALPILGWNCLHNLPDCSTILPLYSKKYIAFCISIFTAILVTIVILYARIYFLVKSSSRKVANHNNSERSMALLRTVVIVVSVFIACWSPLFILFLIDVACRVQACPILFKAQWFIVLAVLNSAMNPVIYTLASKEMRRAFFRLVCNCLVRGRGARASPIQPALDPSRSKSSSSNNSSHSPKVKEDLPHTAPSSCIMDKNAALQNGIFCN

- EC50: inactive
SMILES: CCOC(=O)C1=C(N)OC2=C(C(=O)CCC2)C1c1ccccc1OCC (stereo unspecified)
